From ChEMBL document CHEMBL5647683 (Oncogene, 2008)
Active and inactive are the calls of the source. No cut-off for these calls is given here.

Assays:
NIH3T3 [1] = assay: Inhibition of colony formation in EGFR mutant L858R expressing mouse NIH3T3 cells assessed as number of colonies at 1 to 10000 nM incubated for 2 week by soft agar assay; type: functional, cell-based; conditions: dose 1-10000 nM, time 2.0 weeks
Method in brief: (§1)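 NIH-3T3 cells expressing wild-type or mutant EGFR suspended in top agar (DMEM, 10% calf serum, 0.4% agar) over 0.5% agar bottom layer; drug added to top layer; wild-type cells supplemented with 100 ng/ml EGF. Triplicate plating, 2-week incubation; colonies counted from 10 fields photographed at ×4; values normalized to untreated.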

NIH3T3 [2] = assay: Inhibition of colony formation in EGFR double mutant L858R/T790M expressing mouse NIH3T3 cells assessed as number of colonies at 1 to 10000 nM incubated for 2 week by soft agar assay; type: functional, cell-based; conditions: dose 1-10000 nM, time 2.0 weeks; method in brief: as §1
NIH3T3 [3] = assay: Inhibition of colony formation in wild-type EGFR expressing mouse NIH3T3 cells assessed as number of colonies at 1 to 10000 nM incubated for 2 week in the presence of EGF by soft agar assay; type: functional, cell-based; conditions: dose 1-10000 nM, time 2.0 weeks; method in brief: as §1
A-431 [4] = assay: Antitumor activity against human A-431 cells xenografted athymic NMRI-nu/nu female mouse as reduction in tumor volume at 20 mg/kg, po administered daily for 25 days relative to control; type: functional; conditions: time 25 day
Method in brief: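 Female athymic NMRI-nu/nu mice (5–6 weeks, 21–31 g) given 1–5×10⁶ cells into the right flank; MDA-MB-453 tumors started from fresh 2×2×2 mm fragments. At 40–130 mm³, tumors were randomized to weight-based daily oral gavage (10 ml/kg; 1.8% HP-β-CD, 5% acetic acid (10%), 0.5% Natrosol) or vehicle. Caliper measurement 3×/week, volume π/6×L×W². Expressed as cumulative treated/control volume ratio; one-way ANOVA with Dunnett's test.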

A-431 [5] = assay: In vivo inhibition of EGFR in human A-431 cells xenografted athymic NMRI-nu/nu female mouse as reduction in AKT phosphorylation at 20 mg/kg, po administered daily for 25 days by immunohistochemical staining; type: functional, organism-based; conditions: time 25.0 day
Method in brief: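 A431 flank xenografts in female NMRI-nu/nu mice dosed daily by oral gavage in HP-β-CD/acetic acid/Natrosol vehicle. Tumors collected 6 h after the last dose. Sections immunostained for phospho-EGFR and phospho-AKT.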

[6] = Cmax in human MDA-MB-453 cells xenografted athymic NMRI-nu/nu female mouse at 20 mg/kg, po administered daily for 25 days by LC-MS-MS method; type: ADME, organism-based; conditions: in vivo, time 25 day
[7] = Cmax in human HT-29 cells xenografted athymic NMRI-nu/nu female mouse at 20 mg/kg, po administered daily for 25 days by LC-MS-MS method; type: ADME, organism-based; conditions: in vivo, time 25 day
[8] = AUC(0-24hrs) in human A-431 cells xenografted athymic NMRI-nu/nu female mouse at 20 mg/kg, po administered daily for 25 days by LC-MS-MS method; type: ADME, organism-based; conditions: in vivo, time 25 day
[9] = AUC(0-24hrs) in human NCI-N87 cells xenografted athymic NMRI-nu/nu female mouse at 20 mg/kg, po administered daily for 25 days by LC-MS-MS method; type: ADME, organism-based; conditions: in vivo, time 25 day
[10] = AUC(0-24hrs) in human FaDu cells xenografted athymic NMRI-nu/nu female mouse at 20 mg/kg, po administered daily for 25 days by LC-MS-MS method; type: ADME, organism-based; conditions: in vivo, time 25 day
[11] = AUC(0-24hrs) in human SK-OV-3 cells xenografted athymic NMRI-nu/nu female mouse at 20 mg/kg, po administered daily for 25 days by LC-MS-MS method; type: ADME, organism-based; conditions: in vivo, time 25 day
Mus musculus [12] = assay: Antitumor activity against EGFR L858R/T790M mutant driven lung cancer mouse model assessed as reduction in tumor volume at 20 mg/kg, po administered daily for 4 weeks by MRI analysis relative to control; type: functional; parameters: scale not given: the % may be the effect or the level left
Method in brief: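 Tet-op-L858R/T790M EGFR/CCSP-rtTA bitransgenic mice, kept on doxycycline diet about 6 weeks and throughout the study. Mice with tumors identified by MRI were gavaged once daily with 20 mg/kg in 0.5% methylcellulose–0.4% Tween 80. MRI repeated at 2 and 4 weeks; tumor volume reduction reported as mean ± s.d.; Student's t-test.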

Mus musculus [13] = assay: Antitumor activity against EGFR L858R/T790M mutant driven lung cancer mouse model assessed as increase in pigment-laden macrophages indicative of tissue damage and repair at 20 mg/kg, po administered daily for 2 weeks by IHC staining based analysis; type: functional, organism-based
Mus musculus [14] = assay: Antitumor activity against EGFR L858R/T790M mutant driven lung cancer mouse model assessed as histological change in lung structure at 20 mg/kg, po administered daily for 2 weeks in the presence of rapamycin by IHC staining based analysis; type: functional, organism-based
Homo sapiens [15] = species: Homo sapiens; assay: Inhibition of PHK (unknown origin) assessed as remaining activity relative to control; values are per cent of control
Homo sapiens [16] = species: Homo sapiens; assay: Inhibition of PI3K (unknown origin) assessed as remaining activity relative to control; values are per cent of control
[17] = target: Mitogen-activated protein kinase 1 (Homo sapiens) (UniProt P28482); assay: Inhibition of ERK2 (unknown origin) assessed as remaining activity relative to control; values are per cent of control
Sequence of Mitogen-activated protein kinase 1 (Homo sapiens) (P28482 whole entry): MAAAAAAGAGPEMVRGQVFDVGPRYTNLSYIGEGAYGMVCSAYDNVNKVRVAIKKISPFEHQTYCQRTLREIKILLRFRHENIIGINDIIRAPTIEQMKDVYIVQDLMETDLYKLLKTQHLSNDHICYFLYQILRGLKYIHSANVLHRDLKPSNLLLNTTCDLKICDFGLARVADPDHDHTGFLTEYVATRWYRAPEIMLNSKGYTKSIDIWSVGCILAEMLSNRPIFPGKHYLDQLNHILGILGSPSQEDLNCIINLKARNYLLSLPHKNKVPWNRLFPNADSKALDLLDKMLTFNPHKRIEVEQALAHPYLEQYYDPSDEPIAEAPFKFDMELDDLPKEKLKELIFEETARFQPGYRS

[18] = target: Mitogen-activated protein kinase 8 (Homo sapiens) (UniProt P45983); assay: Inhibition of JNK1 (unknown origin) assessed as remaining activity relative to control; values are per cent of control
Sequence of Mitogen-activated protein kinase 8 (Homo sapiens) (P45983 whole entry): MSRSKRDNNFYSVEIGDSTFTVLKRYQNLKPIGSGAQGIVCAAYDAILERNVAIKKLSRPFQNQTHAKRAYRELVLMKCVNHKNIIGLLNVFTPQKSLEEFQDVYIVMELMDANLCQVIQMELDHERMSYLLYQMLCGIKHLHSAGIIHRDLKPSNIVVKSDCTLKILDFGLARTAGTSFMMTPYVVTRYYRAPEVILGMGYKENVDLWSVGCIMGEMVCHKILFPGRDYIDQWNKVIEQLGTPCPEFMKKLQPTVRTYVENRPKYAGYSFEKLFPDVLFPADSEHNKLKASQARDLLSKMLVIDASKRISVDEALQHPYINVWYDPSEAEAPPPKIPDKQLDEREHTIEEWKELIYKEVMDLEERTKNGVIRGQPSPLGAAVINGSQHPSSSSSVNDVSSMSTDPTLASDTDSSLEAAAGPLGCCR

[19] = target: MAP kinase-activated protein kinase 5 (Homo sapiens) (UniProt Q8IW41); assay: Inhibition of PRAK (unknown origin) assessed as remaining activity relative to control; values are per cent of control
Sequence of MAP kinase-activated protein kinase 5 (Homo sapiens) (Q8IW41 whole entry): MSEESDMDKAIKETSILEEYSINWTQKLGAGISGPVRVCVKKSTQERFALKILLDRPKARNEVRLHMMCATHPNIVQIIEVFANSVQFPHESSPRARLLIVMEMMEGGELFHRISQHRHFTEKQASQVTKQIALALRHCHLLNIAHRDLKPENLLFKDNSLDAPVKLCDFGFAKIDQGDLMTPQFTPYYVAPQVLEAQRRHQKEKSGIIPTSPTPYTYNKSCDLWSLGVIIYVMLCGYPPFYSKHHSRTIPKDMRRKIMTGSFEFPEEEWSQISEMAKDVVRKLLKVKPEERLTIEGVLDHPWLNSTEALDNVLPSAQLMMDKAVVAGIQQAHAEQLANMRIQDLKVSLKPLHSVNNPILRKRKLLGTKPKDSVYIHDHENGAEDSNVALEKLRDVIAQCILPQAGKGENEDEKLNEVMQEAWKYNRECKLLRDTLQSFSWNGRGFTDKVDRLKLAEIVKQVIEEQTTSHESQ

[20] = target: Serine/threonine-protein kinase Nek2 (Homo sapiens) (UniProt P51955); assay: Inhibition of NEK2A (unknown origin) assessed as remaining activity relative to control; values are per cent of control
Sequence of Serine/threonine-protein kinase Nek2 (Homo sapiens) (P51955 whole entry): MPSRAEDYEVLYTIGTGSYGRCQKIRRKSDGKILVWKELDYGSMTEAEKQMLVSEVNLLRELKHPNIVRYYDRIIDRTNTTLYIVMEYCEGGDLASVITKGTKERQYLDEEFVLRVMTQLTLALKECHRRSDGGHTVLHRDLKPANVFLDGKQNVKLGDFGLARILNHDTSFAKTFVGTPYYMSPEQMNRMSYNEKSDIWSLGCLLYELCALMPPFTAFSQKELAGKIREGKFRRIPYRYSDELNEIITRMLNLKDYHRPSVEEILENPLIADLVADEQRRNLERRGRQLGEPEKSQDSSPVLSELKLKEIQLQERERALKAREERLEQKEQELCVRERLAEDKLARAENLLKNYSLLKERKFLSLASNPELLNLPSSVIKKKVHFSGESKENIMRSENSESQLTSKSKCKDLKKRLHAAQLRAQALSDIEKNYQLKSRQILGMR

[21] = target: Mitogen-activated protein kinase 14 (Homo sapiens) (UniProt Q16539); assay: Inhibition of SAPK2a (unknown origin) assessed as remaining activity relative to control; values are per cent of control
Sequence of Mitogen-activated protein kinase 14 (Homo sapiens) (Q16539 whole entry): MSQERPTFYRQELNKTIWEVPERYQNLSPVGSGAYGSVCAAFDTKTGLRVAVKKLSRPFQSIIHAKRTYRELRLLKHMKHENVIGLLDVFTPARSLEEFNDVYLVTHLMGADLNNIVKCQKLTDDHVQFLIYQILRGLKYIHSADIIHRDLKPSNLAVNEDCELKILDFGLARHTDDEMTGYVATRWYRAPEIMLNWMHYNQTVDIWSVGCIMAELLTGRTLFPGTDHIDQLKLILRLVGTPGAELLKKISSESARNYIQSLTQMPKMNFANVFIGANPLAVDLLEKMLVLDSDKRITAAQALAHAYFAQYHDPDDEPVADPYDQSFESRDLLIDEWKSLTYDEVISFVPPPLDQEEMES

[22] = target: Mitogen-activated protein kinase 11 (Homo sapiens) (UniProt Q15759); assay: Inhibition of SAPK2b (unknown origin) assessed as remaining activity relative to control; values are per cent of control
Sequence of Mitogen-activated protein kinase 11 (Homo sapiens) (Q15759 whole entry): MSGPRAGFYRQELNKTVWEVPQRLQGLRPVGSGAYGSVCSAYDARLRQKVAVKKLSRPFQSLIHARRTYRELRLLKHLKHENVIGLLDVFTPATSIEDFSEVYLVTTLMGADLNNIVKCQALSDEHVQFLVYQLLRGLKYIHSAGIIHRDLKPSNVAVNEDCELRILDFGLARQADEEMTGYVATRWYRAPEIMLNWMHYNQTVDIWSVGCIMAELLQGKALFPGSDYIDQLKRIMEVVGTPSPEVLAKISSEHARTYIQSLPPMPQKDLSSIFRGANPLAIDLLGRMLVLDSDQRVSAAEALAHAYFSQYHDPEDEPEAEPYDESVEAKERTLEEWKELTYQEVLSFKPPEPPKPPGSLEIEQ

[23] = target: RAC-alpha serine/threonine-protein kinase (Homo sapiens) (UniProt P31749); assay: Inhibition of PKBalpha (unknown origin) assessed as remaining activity relative to control; values are per cent of control
Sequence of RAC-alpha serine/threonine-protein kinase (Homo sapiens) (P31749 whole entry): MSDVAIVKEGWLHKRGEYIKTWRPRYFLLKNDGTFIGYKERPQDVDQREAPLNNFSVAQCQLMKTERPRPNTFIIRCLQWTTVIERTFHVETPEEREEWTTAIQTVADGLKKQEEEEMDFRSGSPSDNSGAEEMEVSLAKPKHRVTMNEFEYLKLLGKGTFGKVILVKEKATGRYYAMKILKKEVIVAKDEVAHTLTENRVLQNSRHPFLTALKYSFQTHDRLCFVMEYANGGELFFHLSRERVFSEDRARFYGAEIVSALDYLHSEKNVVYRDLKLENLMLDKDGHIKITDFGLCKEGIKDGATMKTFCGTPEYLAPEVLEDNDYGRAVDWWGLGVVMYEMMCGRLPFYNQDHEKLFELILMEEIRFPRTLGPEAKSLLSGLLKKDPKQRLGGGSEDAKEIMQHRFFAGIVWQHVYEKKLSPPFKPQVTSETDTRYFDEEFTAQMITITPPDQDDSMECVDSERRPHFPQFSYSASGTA

[24] = target: MAP kinase-activated protein kinase 2 (Homo sapiens) (UniProt P49137); assay: Inhibition of MAPKAP-K2 (unknown origin) assessed as remaining activity relative to control; values are per cent of control
Sequence of MAP kinase-activated protein kinase 2 (Homo sapiens) (P49137 whole entry, looked up): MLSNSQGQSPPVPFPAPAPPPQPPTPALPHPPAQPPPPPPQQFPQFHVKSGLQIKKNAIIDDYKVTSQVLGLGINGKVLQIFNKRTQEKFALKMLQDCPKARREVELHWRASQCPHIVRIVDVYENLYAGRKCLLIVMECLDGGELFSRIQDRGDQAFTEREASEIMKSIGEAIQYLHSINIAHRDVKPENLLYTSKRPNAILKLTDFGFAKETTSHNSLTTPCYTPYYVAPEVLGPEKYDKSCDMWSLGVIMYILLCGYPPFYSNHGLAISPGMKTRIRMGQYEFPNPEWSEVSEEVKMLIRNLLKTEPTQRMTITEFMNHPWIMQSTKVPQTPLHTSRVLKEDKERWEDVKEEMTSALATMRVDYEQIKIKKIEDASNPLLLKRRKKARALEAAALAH

[25] = target: Dual specificity tyrosine-phosphorylation-regulated kinase 1A (Homo sapiens) (UniProt Q13627); assay: Inhibition of DYRK1alpha (unknown origin) assessed as remaining activity relative to control; values are per cent of control

- Cmax [6]: 83 nM
- Cmax [7]: 667 nM
- AUC at 600 h [8]: 3.2 µM·h
- AUC at 600 h [9]: 1.07 µM·h
- AUC at 600 h [10]: 1.23 µM·h
- AUC at 600 h [11]: 2.16 µM·h
- residual activity (Homo sapiens [15]): 16%
- residual activity (Homo sapiens [16]): 109%
- residual activity [17]: 88%
- residual activity [18]: 87%
- residual activity [19]: 83%
- residual activity [20]: 94%
- residual activity [21]: 15%
- residual activity [22]: 56%
- residual activity [23]: 70%
- residual activity [24]: 88%
- residual activity [25]: 64%
SMILES: CN(C)C/C=C/C(=O)Nc1cc2c(Nc3ccc(F)c(Cl)c3)ncnc2cc1O[C@H]1CCOC1 [AFATINIB]
- inhibition (NIH3T3 [1]): Active
- inhibition (NIH3T3 [2]): Active
- inhibition (NIH3T3 [3]): Active
- T/C (A-431 [4]): 2%
- inhibition (A-431 [5]): Active
- Activity (Mus musculus [12]): >50%
- Activity (Mus musculus [13]): Active
- Activity (Mus musculus [14]): inactive
